Results published in ChEMBL document CHEMBL1955770, “Inhibition of S/G2 phase CDK4 reduces mitotic fidelity” (J Biol Chem, 2006).
Active and inactive are the calls of the source. The calls are words filed in the database; no cut-off is given here.

Experiments:
Insulin receptor = Insulin receptor (Homo sapiens, UniProt P06213); assay: Inhibition of insulin receptor using fluorescent substrate by IMAP assay
Method in brief: (§1)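 Run in-house using IMAP: phosphorylated fluorescent peptide substrate binds preferentially to immobilized metal beads, which quantifies kinase activity. ATP at 3× the Km of each enzyme.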

[1] = Inhibition of JNK using fluorescent substrate by IMAP assay; method in brief: as §1
HeLa [2] = assay: Cell cycle arrest in Rb-deficient human HeLa cells assessed as accumulation at G2/M phase at 2 uM after 24 hrs by FACS analysis; type: functional
Method in brief: (§2)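 Ethanol-fixed cells stained with propidium iodide/RNase A, DNA content read by FACS, phase and sub-diploid fractions calculated with ModFit.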

[3] = Cell cycle arrest in Rb-competent human SK-MEL-13 cells assessed as accumulation at S phase at 2 uM after 24 hrs by FACS analysis; type: functional; method in brief: as §2
[4] = target: Cyclin-dependent kinase 4 (Homo sapiens) (UniProt P11802); assay: Inhibition of CDK4-mediated Rb phosphorylation at ser 795 in human HCT116 cells at IC50 after 4 hrs by immunoblot analysis; type: cell-based; conditions: HCT-116
Method in brief: (§3)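 Asynchronous HCT-116 cells (DMEM, 3 mM HEPES, 10% serum, 37 °C, 5% CO₂) were given increasing inhibitor doses for 4 or 24 h. Lysis in NETN with phosphatase and protease inhibitors, then SDS-PAGE, nitrocellulose transfer and immunoblot for phospho-Rb (Ser-795) with HRP secondary and chemiluminescence.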

[5] = target: Cyclin-dependent kinase 4 (Homo sapiens) (UniProt P11802); assay: Inhibition of CDK4-mediated Rb phosphorylation at ser 795 in human HCT116 cells at IC90 after 4 hrs by immunoblot analysis; type: cell-based; conditions: HCT-116; method in brief: as §3
[6] = target: Cyclin-dependent kinase 4 (Homo sapiens) (UniProt P11802); assay: Inhibition of CDK4-mediated Rb phosphorylation at ser 795 in human HCT116 cells at 3 times IC90 after 4 hrs by immunoblot analysis; type: cell-based; conditions: HCT-116; method in brief: as §3
[7] = target: Cyclin-dependent kinase 4 (Homo sapiens) (UniProt P11802); assay: Inhibition of CDK4-mediated Rb phosphorylation at ser 795 in human HCT116 cells at 3 times IC90 after 24 hrs by immunoblot analysis; type: cell-based; conditions: HCT-116; method in brief: as §3
COLO 205 [8] = assay: Antiproliferative activity against human COLO205 cells assessed as inhibition of S phase after 48 hrs by MTT assay; type: functional, cell-based; conditions: COLO 205, 48 h
Method in brief: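 Cells grown in DMEM with 3 mM HEPES and 10% Serum Supreme at 37 °C, 5% CO2. Proliferation read by MTT assay 48 h after drug addition; IC50 given as mean of two separate determinations, each in duplicate.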

HeLa [9] = assay: Cell cycle arrest in human HeLa cells assessed as accumulation at G1 phase at 2 uM treated 2 hr and measured 10 hr post double thymidine-synchrony release using propidium iodide staining by FACS analysis (reference value: 68 %); type: functional
[10] = Cell cycle arrest in human SK-MEL-13 cells assessed as accumulation at G2/M phase at 2 uM treated 1 hr and measured 8 hr post double hydroxyurea-synchrony release using propidium iodide staining by FACS analysis (reference value: 16 %); type: functional, cell-based
Method in brief: (§4)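 SK-Mel-13 cells synchronized with 2 mM hydroxyurea, then treated with 2 μM CDK4 inhibitor or left untreated 1 h after release. Harvested at indicated times post-release, ethanol-fixed, propidium iodide/RNase stained, and DNA content read by FACS. Proportions of G1, S and G2/M cells derived with ModFit.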

[11] = Cell cycle arrest in human SK-MEL-13 cells assessed as accumulation at G2/M phase at 2 uM treated 1 hr and measured 10 hr post double hydroxyurea-synchrony release using propidium iodide staining by FACS analysis (reference value: 70 %); type: functional, cell-based; method in brief: as §4
[12] = Cell cycle arrest in human SK-MEL-13 cells assessed as accumulation at S phase at 2 uM treated 1 hr and measured 12 hr post double hydroxyurea-synchrony release using propidium iodide staining by FACS analysis (reference value: 10 %); type: functional, cell-based; method in brief: as §4
A2058 = assay: Cell cycle arrest in human A2058 cells assessed as accumulation at G2/M phase at 2 uM treated 1 hr and measured 12 hr post double hydroxyurea-synchrony release using propidium iodide staining by FACS analysis (reference value: 39 %); type: functional
NCI-H460 = assay: Toxicity in human H460a cells at IC50 after 3 days by MTT assay; type: cell-based; conditions: nci-h460, 72 h
COLO 205 [13] = assay: Toxicity in human COLO205 cells at 8 uM by MTT assay; type: cell-based; conditions: colo 205, 8 µM
HeLa [14] = assay: Cell cycle arrest in human HeLa cells transfected with cyclin D3 siRNA assessed as delay in progression into mitosis at 2 uM measured after 8 to 20 hr post hydroxyurea-synchrony release by time-lapse microscopy; type: functional, cell-based
Method in brief: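 HeLa cells transfected with 20 nM cyclin D3 siRNA number 1 or scrambled siRNA, then synchronized by overnight 2 mM hydroxyurea block and released. Treated with CDK4 inhibitor, siRNA, or both; entry into mitosis followed by time-lapse microscopy.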

HeLa [15] = assay: Induction of abberent mitosis in human HeLa cells assessed as lagging chromosomes at astral side of spindle microtubules at 2 uM treated 1 hr and measured 12 hr post thymidine-synchrony release by fluorescence microscopy; type: functional, cell-based
HeLa [16] = assay: Decrease in survivin protein expression in human HeLa cells at 2 uM measured 14 hr post thymidine-synchrony release by immunoblot analysis; type: functional, cell-based
Method in brief: (§5)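 Synchronized HeLa cells given 2 μM CDK4 inhibitor in early S phase and harvested at set times post-release. Lysed in supplemented NETN buffer on ice for 20 min. Lysates run on SDS-PAGE and immunoblotted for survivin, borealin and other chromosomal passenger proteins, with ECL detection. Cyclin D3 served as loading control.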

HeLa [17] = assay: Effect on aurora B protein expression in human HeLa cells at 2 uM measured 14 hr post thymidine-synchrony release by immunoblot analysis; type: functional, cell-based; method in brief: as §5
HeLa [18] = assay: Induction of abberent mitosis in human HeLa cells expressing GFP-H2B assessed as low survivin staining cells at 2 uM by immunofluorescence method (reference value: 9%); type: functional
HeLa [19] = assay: Cell cycle arrest in human HeLa cells assessed as accumulation at G2/M phase at 2 uM treated 6 hr and measured 8 hr post double thymidine-synchrony release using propidium iodide staining by FACS analysis (reference value: 86 %); type: functional
Method in brief: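 Cells harvested at set times post-release, fixed in 70% ethanol, stained with 5 μg/ml propidium iodide plus 0.5 mg/ml RNase A, and analysed by flow cytometry. Cell-cycle phase fractions calculated by ModFit.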

HeLa [20] = assay: Cell cycle arrest in human HeLa cells assessed as accumulation at G1 phase at 2 uM treated 6 hr and measured 12 hr post double thymidine-synchrony release using propidium iodide staining by FACS analysis (reference value: 81 %); type: functional
[21] = Cell cycle arrest in human SK-MEL-13 cells assessed as time taken to reach peak mitosis at 2 uM treated 1 hr and post double hydroxyurea-synchrony release using propidium iodide staining by FACS analysis; type: functional, cell-based; method in brief: as §4
HeLa [22] = assay: Induction of abberent mitosis in human HeLa cells assessed as lagging chromosomes at 2 uM treated 1 hr and measured 12 hr post thymidine-synchrony release by fluorescence microscopy
HeLa [23] = assay: Cell cycle arrest at G2 phase in human HeLa cells at 2 uM treated at early S phase measured after 6-14 hr post thymidine-synchrony release by immunoblot method relative to untreated control

Sequence of Cyclin-dependent kinase 4 (Homo sapiens) (P11802 whole entry): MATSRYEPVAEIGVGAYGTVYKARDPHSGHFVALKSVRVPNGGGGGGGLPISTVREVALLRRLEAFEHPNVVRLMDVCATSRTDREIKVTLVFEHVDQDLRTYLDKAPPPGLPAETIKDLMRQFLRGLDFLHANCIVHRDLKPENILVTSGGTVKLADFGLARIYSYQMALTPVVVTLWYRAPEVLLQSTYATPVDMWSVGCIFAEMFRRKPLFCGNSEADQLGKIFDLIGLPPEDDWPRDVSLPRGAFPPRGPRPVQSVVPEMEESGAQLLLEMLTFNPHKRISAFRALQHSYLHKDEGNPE
Sequence of Insulin receptor (P06213 28-758 limits assumed): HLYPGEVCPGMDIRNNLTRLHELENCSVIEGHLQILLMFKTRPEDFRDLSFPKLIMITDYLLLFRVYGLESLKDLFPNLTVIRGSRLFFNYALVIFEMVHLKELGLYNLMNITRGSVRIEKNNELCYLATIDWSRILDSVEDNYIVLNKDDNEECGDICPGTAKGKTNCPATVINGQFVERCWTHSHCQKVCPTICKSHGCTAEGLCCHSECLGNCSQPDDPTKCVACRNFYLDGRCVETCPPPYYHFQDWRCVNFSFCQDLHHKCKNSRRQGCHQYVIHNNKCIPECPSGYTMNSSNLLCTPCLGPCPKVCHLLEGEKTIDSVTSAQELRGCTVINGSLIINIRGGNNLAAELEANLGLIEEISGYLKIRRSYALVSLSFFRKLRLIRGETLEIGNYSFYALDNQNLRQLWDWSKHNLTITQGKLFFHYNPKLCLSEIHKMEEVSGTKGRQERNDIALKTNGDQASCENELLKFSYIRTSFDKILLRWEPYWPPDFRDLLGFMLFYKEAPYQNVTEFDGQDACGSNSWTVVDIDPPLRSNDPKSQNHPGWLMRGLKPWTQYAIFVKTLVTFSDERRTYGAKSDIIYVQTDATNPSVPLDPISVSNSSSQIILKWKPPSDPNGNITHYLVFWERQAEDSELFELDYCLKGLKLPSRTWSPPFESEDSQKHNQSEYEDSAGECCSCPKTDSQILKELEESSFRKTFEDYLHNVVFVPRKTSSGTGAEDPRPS
Sequence of Insulin receptor (P06213 763-1382 limits assumed): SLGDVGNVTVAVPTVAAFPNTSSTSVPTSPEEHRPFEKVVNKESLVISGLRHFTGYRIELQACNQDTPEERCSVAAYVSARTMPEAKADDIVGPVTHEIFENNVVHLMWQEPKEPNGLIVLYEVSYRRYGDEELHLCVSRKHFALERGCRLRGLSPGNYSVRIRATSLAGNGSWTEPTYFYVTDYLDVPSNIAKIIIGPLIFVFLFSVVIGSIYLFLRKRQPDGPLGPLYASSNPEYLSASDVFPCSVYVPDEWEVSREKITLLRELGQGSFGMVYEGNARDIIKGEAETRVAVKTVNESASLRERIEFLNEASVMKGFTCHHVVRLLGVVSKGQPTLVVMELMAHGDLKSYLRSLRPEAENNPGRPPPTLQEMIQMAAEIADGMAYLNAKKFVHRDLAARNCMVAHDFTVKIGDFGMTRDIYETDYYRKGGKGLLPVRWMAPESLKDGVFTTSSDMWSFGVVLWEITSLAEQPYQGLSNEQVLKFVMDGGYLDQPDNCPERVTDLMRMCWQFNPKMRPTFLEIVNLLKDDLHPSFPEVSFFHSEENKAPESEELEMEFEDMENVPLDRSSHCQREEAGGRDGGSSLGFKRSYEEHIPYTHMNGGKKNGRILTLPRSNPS

Compound: CN1CCN(c2ccc(Nc3nc(N)c(C(=O)c4ccc5c(c4)OCCO5)s3)cc2)CC1
- IC50 (Insulin receptor): 71 µM
- IC50 [1]: > 50 µM
- Activity (HeLa [2]): 14%
- Activity [3]: 7%
- inhibition [4]: Active
- inhibition [5]: Active
- inhibition [6]: Active
- inhibition [7]: Active
- IC50 (COLO 205 [8]): 2.04 µM
- Activity (HeLa [9]): 4%
- Activity [10]: 70%
- Activity [11]: 75%
- Activity [12]: 10%
- Activity (A2058): 60%
- Activity (NCI-H460): Toxic
- Activity (COLO 205 [13]): Toxic
- Activity (HeLa [14]): Active
- Activity (HeLa [15]): Active
- Activity (HeLa [16]): Active
- Activity (HeLa [17]): inactive
- Activity (HeLa [18]): 18%
- Activity (HeLa [19]): 88%
- Activity (HeLa [20]): 73%
- TIME [21]: 10 h
- Activity (HeLa [22]): 40%
- Activity (HeLa [23]): Active

Compound: COc1cccc(C(=O)c2sc(Nc3ccc(N4CCN(C(C)C)CC4)cc3)nc2N)c1
- IC50 (Insulin receptor): 24 µM
- IC50 [1]: > 50 µM
- Activity (HeLa [2]): 14%
- Activity [3]: 7%
- inhibition [4]: Active
- inhibition [5]: Active
- inhibition [6]: Active
- inhibition [7]: Active
- IC50 (COLO 205 [8]): 0.56 µM
- Activity (HeLa [9]): 4%
- Activity [10]: 70%
- Activity [11]: 75%
- Activity [12]: 10%
- Activity (A2058): 60%
- Activity (NCI-H460): Toxic
- Activity (COLO 205 [13]): Toxic
- Activity (HeLa [14]): Active
- Activity (HeLa [15]): Active
- Activity (HeLa [16]): Active
- Activity (HeLa [17]): inactive
- Activity (HeLa [18]): 18%
- Activity (HeLa [19]): 88%
- Activity (HeLa [20]): 73%
- TIME [21]: 10 h
- Activity (HeLa [22]): 40%
- Activity (HeLa [23]): Active
